Only some compounds are listed: those with a hit (about 2.2% of all), similar ones and a draw of the others.
PPC-1+TRAIL kill: kills PPC-1 cancer cells in the presence of TRAIL; PPC-1 cells + TRAIL, ATPLite viability luminescence; cell killing (% activity), % at 4 µM or 5 µM; 220,000 tested, 0.41% active; AID 1443;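 active means cell killing above 50% in the first pass at 4 µM, then a duplicate retest at 5 µM averaging 50% or more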;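 further: plate controls were cells with TRAIL plus DMSO for no effect and medium-only wells lacking cells for full effect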
NF-kB expr up: raises NF-kB expression in human neuronal cells; AID 1239; NF-kB reporter expression; hits give high values; 190,000 tested, 1.6% active; fold change at 12.5 µM; in the data active means fold change above about 3.3
APP 5'UTR act: activates APP 5'UTR luciferase reporter | AID 1276 | SH-SY5Y APP 5'UTR luciferase reporter, luminescence; zero percent = DMSO vehicle wells | 190,000 tested, 1% active | activation, % at 2 µM;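 active means activation above a set limit, based on mean plus 3 SD of controls, cut at about 140% in these data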
FLuc act counter: firefly luciferase counter-screen for stimulation assays. 200,000 tested, under 10 active. ATPlite luciferase biochemical, luminescence, 10 min; 0 = ATP-free wells, 1 = DMSO control. activation factor at 10 µM;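 active means luciferase activation factor, scaled between plate controls, of at least 2 with compound at 10 µM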
Target sequence (P08659 whole entry, looked up): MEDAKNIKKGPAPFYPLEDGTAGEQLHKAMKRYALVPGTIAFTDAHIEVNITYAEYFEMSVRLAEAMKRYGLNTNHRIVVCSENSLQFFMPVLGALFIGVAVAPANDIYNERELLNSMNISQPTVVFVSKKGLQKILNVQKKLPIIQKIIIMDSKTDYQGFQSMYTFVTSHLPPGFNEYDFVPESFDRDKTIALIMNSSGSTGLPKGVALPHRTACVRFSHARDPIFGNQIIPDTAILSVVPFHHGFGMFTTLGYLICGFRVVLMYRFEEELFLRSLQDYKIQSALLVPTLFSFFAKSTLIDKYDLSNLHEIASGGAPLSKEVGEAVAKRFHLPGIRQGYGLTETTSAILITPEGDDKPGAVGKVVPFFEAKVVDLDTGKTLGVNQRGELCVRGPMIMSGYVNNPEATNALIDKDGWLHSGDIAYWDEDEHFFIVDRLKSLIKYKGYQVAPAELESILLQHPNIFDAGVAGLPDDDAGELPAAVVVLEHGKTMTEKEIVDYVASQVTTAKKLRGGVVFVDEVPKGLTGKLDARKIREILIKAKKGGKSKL
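test system = cell-free luciferase reagent | medium = PBS as buffer for the ATP substrate | dosing = test compounds dosed from 2 mM stocks in 100% DMSO | incubation = 10 min at ambient temperature | detection = luminescence measurement of luciferase light output | benchmarks = low control with PBS replacing ATP, high control enzyme plus ATP without compound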
TRAIL sens C8: sensitizes caspase-8 expressing cells to TRAIL; NB7+C8 cells + TRAIL, ATPlite viability luminescence; inhibition (viability loss, TRAIL sensitization), % at 10 µM; 360,000 tested, 1% active; AID 624354;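 active means compounds causing at least 50% loss of cell viability in the single-dose screen, relative to plate controls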
FLuc inhib CS: Photinus pyralis luciferase inhibition counter-screen; P08659; ATPLite firefly luciferase biochemical luminescence, 10 min; inhibition, % at 10 µM; 200,000 tested, 1.5% active;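 active means inhibition above about 50% when tested at 10 µM, limit read from the data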
* = called active by the depositor; nt = not tested or not shown.

SMILES	PPC-1+TRAIL kill	NF-kB expr up	APP 5'UTR act	FLuc act counter	TRAIL sens C8	FLuc inhib CS
CC1CN1c1cc2c(c3c1ccn3C)C1CCC2C1 (stereo not drawn)	nt	nt	nt	nt	-20	nt
C[C@@H]1CN([C@@H](C)CO)C(=O)CCCn2nncc2CO[C@H]1CN(C)C(=O)Oc1ccccc1	nt	nt	nt	nt	7	nt
CC(=O)OC1CC2OC3C=C(C)CCC3(C)C1(C)C21CO1 (stereo not drawn)	nt	nt	nt	nt	58*	nt
Cc1ccc(C(O)(C(=O)OC(C)C)C(O)c2ccc(F)cc2)cc1 (stereo not drawn)	nt	nt	nt	nt	12	nt
O=C1NCN(c2ccccc2)C12CCN(C(c1ccnc3ccccc13)c1nnnn1C1CCCC1)CC2 (stereo not drawn)	nt	nt	nt	nt	-11	nt
CCC(c1nnnn1-c1ccc2c(c1)OCCO2)N1CCC2(CC1)C(=O)NCN2c1ccccc1 (stereo not drawn)	nt	nt	nt	nt	-4	nt
CC(C)c1oc(=O)cc2c1[C@@H](O)[C@H]1OC(=O)[C@@]3(C)C[C@@H](O)[C@@H](O)[C@@]2(C)C13 (stereo partly drawn)	30	7*	17	1	21	-4
Cc1nc2cc(C(F)(F)F)ccc2n1C1CCN(Cc2nnnn2Cc2cccs2)CC1	-5	0.66	20	1	23	-4
CNC(=O)Oc1ccc(-c2cn3cc(C)ccc3n2)cc1	88*	5*	49	0	93*	97*
CNC(=O)Oc1cccc2ccccc12	24	nt	nt	nt	8	nt
CC(C)C[C@H]1COc2cc(N3CCN(C)CC3)ccc2S(=O)(=O)N1	nt	nt	nt	nt	-6	nt
CC(C)c1oc(=O)cc2c1[C@@H](O)[C@H]1OC(=O)[C@@]3(C)CC[C@@H](O)[C@@]2(C)C13 (stereo partly drawn)	28	3.3*	22	1	19	-2
CCc1ccc(-c2nn(Cc3ccccc3)cc2C=O)cc1	29	4.1*	133	1	-9	-1
Cc1nc2cc(C(F)(F)F)ccc2n1C1CCN(Cc2nnnn2Cc2ccc3c(c2)OCO3)CC1	17	0.33	4	1	58*	1
CC(=O)O[C@H]1C[C@@H]2OC3C=C(C)CCC3(C)[C@@]1(C)[C@@]21CO1 (stereo partly drawn)	nt	nt	nt	nt	26	nt
COc1ccc(CC2C(=O)NC(C)C(=O)N(C)C3C(=O)N(C)C(Cc4ccc(O)c(c4)Oc4ccc(cc4)C3O)C(=O)NC(C)C(=O)NC(C)C(=O)N2C)cc1 (stereo not drawn)	nt	nt	nt	nt	66*	nt
CCCN1CCc2cccc3c2[C@H]1Cc1ccc(O)c(O)c1-3	nt	nt	nt	nt	46*	nt
Cc1nc2cc(OC(=O)N(C)Cc3cccc(-c4ccncc4)c3)ccc2s1	nt	nt	nt	nt	22	nt
O=C(c1cc(-c2ccccc2)on1)N1CCC2(CC1)OCCO2	2	5.2*	50	0.8	nt	19
NC1CC2CCCCC2CC1(O)c1ccccc1 (stereo not drawn)	nt	nt	nt	nt	-11	nt
COc1cccc(C(c2nnnn2C(C)(C)C)N2CCC3(CC2)C(=O)NCN3c2ccccc2)c1OC (stereo not drawn)	nt	nt	nt	nt	-6	nt
COc1ccc(P2(=O)Nc3ccccc3N2)cc1	-4	1.1	171*	1	5	0
O=P1(NCCCl)OCCC(OO)N1CCCl (stereo not drawn)	nt	nt	nt	nt	-1	nt
C[N+]12CCC(CC1)C(C(O)(c1ccccc1)c1cccs1)C2 (stereo not drawn)	4	4.1*	-7	1	-3	-3
CCN1/C(=C/C=C/C2=[N+](CC)c3ccccc3C2(C)C)C(C)(C)c2ccccc21	nt	nt	nt	nt	71*	nt
SMILES	PPC-1+TRAIL kill	NF-kB expr up	APP 5'UTR act	FLuc act counter	TRAIL sens C8	FLuc inhib CS
COc1ccc(/C=N\N=C(N)N)cc1	12	1.3	7	1	-2	-1
CN(C)Cc1ccccc1OC(=O)N(C)C	16	1.1	11	1	-11	-2
COC(=O)[C@@H]1N=C(c2ccc(OC)cc2)O[C@]12C(=O)N(Cc1ccccc1)c1ccccc12	nt	nt	nt	nt	-6	nt
CC1(O)CCC2C3CCC4=CC(=O)CCC4(C)C34OC4CC21C (stereo not drawn)	nt	nt	nt	nt	13	nt
Clc1ccc(C(c2ccc(Cl)cc2)n2cc[n+](CC(OCc3ccc(Cl)cc3Cl)c3ccc(Cl)cc3Cl)c2)cc1 (stereo not drawn)	nt	nt	nt	nt	94*	nt
CN(C)C(=O)O/N=C(\N)COc1ccc(C(C)(C)C)cc1	21	nt	nt	nt	90*	nt
CN1/C(=C\C=C\C2=[N+](C)c3ccc4ccccc4c3C2(C)C)C(C)(C)c2ccccc21	66*	0.16	-95	0.6	nt	41
O=c1c2ccccc2[se]n1-c1ccccc1	21	1.4	-19	0	-9	96*
Cc1ccc(C[n+]2c(-c3ccc(C)cc3)cc(-c3ccc(C)cc3)cc2-c2ccc(C)cc2)cc1	nt	nt	nt	nt	63*	nt
NC(N)=N/N=C/c1ccc(N(c2ccccc2)c2ccccc2)cc1	nt	nt	nt	nt	69*	nt
COc1ccc(-n2nnnc2C(c2cc3ccccc3o2)N2CCC(n3c(=O)[nH]c4ccccc43)CC2)cc1 (stereo not drawn)	nt	nt	nt	nt	66*	nt
C=CCn1c(O)c(C(CC)=NCc2cc(OC)cc(OC)c2)c(=O)[nH]c1=O	20	0.52	-8	1	50*	0
CCCCCCCCCOc1ccc2[nH]cc(CCN)c2c1	61*	nt	nt	1	nt	-1
C[C@]12CC[C@H]3C(CCC4(O)CC(O)CC[C@]34C=O)C1=CC[C@H]2c1ccc(=O)oc1 (stereo partly drawn)	nt	nt	nt	nt	54*	nt
CCCC[C@@H](C)C[C@@H](C)C(=O)N(C)[C@@H](CC(C)C)C(=O)N[C@H](C(=O)N(C)[C@H](C(=O)N1C[C@@H](O)C[C@H]1C(=O)N1C(=O)C=C[C@@H]1C)C(C)C)C(C)OC(C)=O (stereo partly drawn)	nt	nt	nt	nt	89*	nt
C#C[C@]1(O)CC[C@H]2[C@@H]3[C@H](O)C[C@H]4C[C@@H](O)CC[C@]4(C)[C@H]3CC[C@@]21C	nt	nt	nt	nt	-14	nt
C=C1C(=O)O[C@@H]2C[C@@H](C)[C@@H]3C=CC(=O)[C@@]3(C)[C@@H](OC(=O)CC(=O)O[C@H]3[C@@H]4C(=C)C(=O)O[C@@H]4C[C@@H](C)[C@@H]4C=CC(=O)[C@]43C)[C@H]12	-17	nt	nt	nt	95*	nt
C=C1C(=O)OC2CC(C)C3C=CC(=O)C3(C)C(O)C12 (stereo not drawn)	nt	nt	nt	nt	86*	nt
CN(Cc1cccc(-c2ccncc2)c1)C(=O)Oc1ccccc1Cc1ccccc1	nt	nt	nt	nt	15	nt
Nc1c2c(nc3sc4c(c13)CCCC4)CCCC2	18	2.1	55	0.8	18	22
O=[N+]([O-])c1ccc(Cl)c([N+](=O)[O-])c1	nt	nt	nt	nt	81*	nt
CC(C)N1CCN(Cc2cc3c(cc2Cl)OCO3)CC1CCO (stereo not drawn)	-63	nt	nt	nt	-3	nt
N#CC12c3ccccc3C(=O)N1Cc1cnnn1-c1ccccc12 (stereo not drawn)	nt	nt	nt	nt	3	nt

Bioassay records (PubChem BioAssay)
